Results reported in ChEMBL document CHEMBL1128267, “Dicationic diarylfurans as anti-Pneumocystis carinii agents” (J Med Chem, 1995).

Columns and labels:
Pneumocystis carinii [1] = assay: In vivo activity against pneumocystis carinii was determined as toxicity which indicates the death of animals at a dose of 66.3 (uM/kg/day); assay type: organism-based
How it was run: (§1)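 Dosing intravenous unless otherwise noted; daily dose in μM/kg/day. Toxicity graded on a numerical severity scale where higher scores mean more severe toxicity and scores above 2 mean some animals died.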

Pneumocystis carinii [2] = assay: In vivo activity against pneumocystis carinii was determined as toxicity which indicates the death of animals and counted cysts in a blinding protocol in lung tissue reported as % of saline treated control at a dose of 2.7 (uM/kg/day); assay type: organism-based
How it was run: (§2)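 Dosed intravenously unless otherwise marked (some oral). Toxicity graded on a severity scale where larger values are more severe and values above 2 mean some animals died. Cysts in lung tissue counted under a blinded protocol and expressed as percent of saline-treated controls.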

Pneumocystis carinii [3] = assay: In vivo activity against pneumocystis carinii was determined as toxicity which indicates the death of animals at a dose of 0.027 (uM/kg/day); assay type: organism-based; how it was run: as §1
Pneumocystis carinii [4] = assay: In vivo activity against pneumocystis carinii was determined as toxicity which indicates the death of animals at a dose of 13.3 (uM/kg/day); assay type: organism-based; how it was run: as §1
Pneumocystis carinii [5] = assay: In vivo activity against pneumocystis carinii was determined as toxicity which indicates the death of animals and counted cysts in a blinding protocol in lung tissue reported as % of saline treated control at a dose of 13.3 (uM/kg/day); assay type: organism-based; how it was run: as §2
Pneumocystis carinii [6] = assay: In vivo activity against pneumocystis carinii was determined as toxicity which indicates the death of animals and counted cysts in a blinding protocol in lung tissue reported as % of saline treated control at a dose of 66.3 (uM/kg/day); assay type: organism-based; how it was run: as §2
Pneumocystis carinii [7] = assay: In vivo activity against pneumocystis carinii was determined as toxicity which indicates the death of animals at a dose of 2.7 (uM/kg/day); assay type: organism-based; how it was run: as §1
Pneumocystis carinii [8] = assay: In vivo activity against pneumocystis carinii was determined as toxicity which indicates the death of animals at a dose of 0.27 (uM/kg/day); assay type: organism-based; how it was run: as §1
Pneumocystis carinii [9] = assay: In vivo activity against pneumocystis carinii was determined as toxicity which indicates the death of animals and counted cysts in a blinding protocol in lung tissue reported as % of saline treated control at a dose of 0.027 (uM/kg/day); assay type: organism-based; how it was run: as §2
Pneumocystis carinii [10] = assay: In vivo activity against pneumocystis carinii was determined as toxicity which indicates the death of animals and counted cysts in a blinding protocol in lung tissue reported as % of saline treated control at a dose of 0.27 (uM/kg/day); assay type: organism-based; how it was run: as §2
Giardia intestinalis = assay: Inhibitory activity for 50% on growth of Giardia lamblia in cell culture; assay type: functional, organism-based; settings: Giardia duodenalis
Pneumocystis carinii [11] = assay: In vivo activity against pneumocystis carinii was determined as toxicity which indicates the death of animals and counted cysts in a blinding protocol in lung tissue reported as % of saline treated control at a dose of 23.3 uM/Kg/day; assay type: organism-based; how it was run: as §2
Pneumocystis carinii [12] = assay: In vivo activity against pneumocystis carinii was determined as toxicity which indicates the death of animals at a dose of 23.3 uM/Kg/day; assay type: organism-based; how it was run: as §2
[13] = molecular target: DNA topoisomerase II (Giardia lamblia); assay: Inhibitory activity for 50% on topoisomerase II isolated from Giardia lamblia
Pneumocystis carinii [14] = assay: In vivo activity against pneumocystis carinii was determined as toxicity which indicates the death of animals at a dose of 4.8 uM/Kg/day; assay type: organism-based; how it was run: as §1
Pneumocystis carinii [15] = assay: In vivo activity against pneumocystis carinii was determined as toxicity which indicates the death of animals and counted cysts in a blinding protocol in lung tissue reported as % of saline treated control at a dose of 4.8 uM/Kg/day; assay type: organism-based; how it was run: as §2
Pneumocystis carinii [16] = assay: In vivo activity against pneumocystis carinii was determined as toxicity which indicates the death of animals and counted uM/Kg/day; assay type: organism-based; how it was run: as §2
Pneumocystis carinii [17] = assay: In vivo activity against pneumocystis carinii was determined as toxicity which indicates the death of animals at a dose of 2.3 uM/Kg/day; assay type: organism-based; how it was run: as §1
Pneumocystis carinii [18] = assay: In vivo activity against pneumocystis carinii was determined as toxicity which indicates the death of animals and counted cysts in a blinding protocol in lung tissue reported as % of saline treated control at a dose of 2.3 uM/Kg/day; assay type: organism-based; how it was run: as §2
Pneumocystis carinii [19] = assay: In vivo activity against pneumocystis carinii was determined as toxicity which indicates the death of animals at a dose of 0.18 uM/Kg/day; assay type: organism-based; how it was run: as §1
Pneumocystis carinii [20] = assay: In vivo activity against pneumocystis carinii was determined as toxicity which indicates the death of animals at a dose of 22.1 (uM/kg/day); assay type: organism-based; how it was run: as §1
Pneumocystis carinii [21] = assay: In vivo activity against pneumocystis carinii was determined as toxicity which indicates the death of animals and counted cysts in a blinding protocol in lung tissue reported as % of saline treated control at a dose of 22.1 (uM/kg/day); assay type: organism-based; how it was run: as §2
Pneumocystis carinii [22] = assay: In vivo activity against pneumocystis carinii was determined as toxicity which indicates the death of animals at a dose of 9.2 uM/Kg/day; assay type: organism-based; how it was run: as §1
Pneumocystis carinii [23] = assay: In vivo activity against pneumocystis carinii was determined as toxicity which indicates the death of animals and counted cysts in a blinding protocol in lung tissue reported as % of saline treated control at a dose of 9.2 uM/Kg/day; assay type: organism-based; how it was run: as §2
Pneumocystis carinii [24] = assay: In vivo activity against pneumocystis carinii was determined as toxicity which indicates the death of animals and counted cysts in a blinding protocol in lung tissue reported as % of saline treated control at a dose of 10.9 uM/Kg/day); assay type: organism-based; how it was run: as §2
Pneumocystis carinii [25] = assay: In vivo activity against pneumocystis carinii was determined as toxicity which indicates the death of animals at a dose of 10.9 uM/Kg/day; assay type: organism-based; how it was run: as §1

With Cl.Cl.N=C(N)c1ccc(-c2ccc(-c3ccc(C(=N)N)cc3)o2)cc1 the “No. of dead animals” value (Pneumocystis carinii [1]) was 0, the Control (Pneumocystis carinii [2]) was 8.3% and the “No. of dead animals” value (Pneumocystis carinii [3]) was 0. For the same molecule, the “No. of dead animals” value (Pneumocystis carinii [4]) was 0, the Control (Pneumocystis carinii [5]) was 2.1% and the Control (Pneumocystis carinii [6]) was 28.4%. For the same molecule, the “No. of dead animals” value (Pneumocystis carinii [7]) was 0, the “No. of dead animals” value (Pneumocystis carinii [8]) was 0 and the Control (Pneumocystis carinii [9]) was 55.9%. The Control (Pneumocystis carinii [10]) was 4.8%.
N[C+](N)c1ccc(-c2ccc(-c3ccc([C+](N)N)cc3)o2)cc1 showed an IC50 (Giardia intestinalis) of 0.44 µM.
With Cl.c1cc(-c2ccc(-c3ccc(C4=NCCN4)cc3)o2)ccc1C1=NCCN1 the Control (Pneumocystis carinii [11]) was 35.4%, the IC50 (Giardia intestinalis) was 1.95 µM and the Toxicity (Pneumocystis carinii [12]) was 2 number of dead animals. For the same molecule, the IC50 [13] was 3 µM.
For Cl.Cl.OCCN1CCN=C1c1ccc(-c2ccc(-c3ccc(C4=NCCN4CCO)cc3)o2)cc1, the “No. of dead animals” value (Pneumocystis carinii [14]) was 3, the IC50 (Giardia intestinalis) was 4.6 µM and the IC50 [13] was 20 µM. The Control (Pneumocystis carinii [15]) was 107.3%.
In the case of Cl.Cl.c1cc(-c2ccc(-c3ccc(C4=NCCCCN4)cc3)o2)ccc1C1=NCCCCN1, the Control (Pneumocystis carinii [16]) is reported as 115.4%, the “No. of dead animals” value (Pneumocystis carinii [17]) is reported as 3 and the Control (Pneumocystis carinii [18]) is reported as 2.9%. The IC50 (Giardia intestinalis) was 0.93 µM, the “No. of dead animals” value (Pneumocystis carinii [19]) was 0 and the IC50 [13] was 1.5 µM.
For N=C(N)c1ccc(OCCCCCOc2ccc(C(=N)N)cc2)cc1 [PENTAMIDINE], the “No. of dead animals” value (Pneumocystis carinii [20]) was 2 and the Control (Pneumocystis carinii [21]) was 3.66%.
In the case of Cl.Cl.c1cc(-c2ccc(-c3ccc(C4=NC5CCCCC5N4)cc3)o2)ccc1C1=NC2CCCCC2N1 (configuration not stated), the “No. of dead animals” value (Pneumocystis carinii [22]) is reported as 1, the IC50 (Giardia intestinalis) is reported as 4 µM and the IC50 [13] is reported as 3 µM. It also gave a Control (Pneumocystis carinii [23]) of 80.5%.
With Cl.Cl.c1cc(-c2ccc(-c3ccc(C4=NCCCN4)cc3)o2)ccc1C1=NCCCN1 the Control (Pneumocystis carinii [24]) was 0.4%, the “No. of dead animals” value (Pneumocystis carinii [25]) was 2 and the IC50 (Giardia intestinalis) was 0.085 µM. The IC50 [13] was 0.5 µM.
With CCN1CCN=C1c1ccc(-c2ccc(-c3ccc(C4=NCCN4CC)cc3)o2)cc1.Cl.Cl the IC50 (Giardia intestinalis) was 3.3 µM and the IC50 [13] was 25 µM.
